Series [1] is described as follows: Cytotoxicity against human Huh-7 cells infected with ZIKV MR766 pretreated with virus for 1 hr followed by infection of cells with compound treated-virus for 30 hrs by MTS assay. In kind it is toxicity, cell-based. In a few lines:
(§1)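 MTS viability assay. Cells were treated under the same conditions as the antiviral assays. Absorbance was expressed as % of medium-only cells, and CC50 was derived from the curve. Seeding densities were 1.2 × 10^4/well for Vero, 1.3 × 10^4/well for A549 and 1.6 × 10^4/well for Huh7. DMEM with 2% FBS.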

For series [2], the system named is Usutu virus. The series is described as follows: Antiviral activity against USUV 3345 isolate Arb276 infected in African green monkey Vero cells assessed as viral growth inhibition at 0.13 to 100 uM pretreated with cells 24 hrs prior to viral infection by time of addition assay. In kind it is functional, organism-based. As to conditions: dose 0.13-100 µM. In a few lines:
(§2)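 Time-of-addition assay in Vero. Serial dilutions (100 to 0.13 μM) were added to cells 24 h or 2 h before infection, during the 2 h infection, or post-infection for 24 h (USUV) or 30 h (ZIKV). Cells were fixed in cold acetone-methanol (50:50) and infected cells detected by indirect immunostaining. EC50/EC90 came from variable-slope sigmoidal fits; mean of three independent experiments.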

In series [3] the test system is Zika virus. The series is described as follows: Antiviral activity against ZIKV MR766 infected in African green monkey Vero cells assessed as titer reduction in viral progeny production at 15 uM treated for 2 hrs followed by virus removal and subsequent addition of medium containing compound measured after 48 hrs by plaque reduction assay. In kind it is functional, organism-based. The note with it: time 50.0 hrs. In a few lines: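 Vero cells seeded 6.5 × 10^4/well, exposed in duplicate for 2 h at 37 °C to virus (MOI 0.1) mixed with compound at 5 or 15 μM. After three washes, medium containing compound was added for 48 h. Supernatants were clarified and titred on Vero by focus reduction (USUV, FFU/ml) or plaque assay (ZIKV, PFU/ml). DMSO-matched infected controls; mean of three experiments.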
On the technique in general: Plaques are areas of infected cells; plaque reduction assays count them against a control.

In series [4] the test system is Usutu virus. As to the kind of experiment: Antiviral activity against USUV 3345 isolate Arb276 infected in African green monkey Vero cells assessed as viral growth inhibition at 0.13 to 100 uM pretreated with cells 2 hrs prior to viral infection by time of addition assay. In kind it is functional, organism-based. The note with it: dose 0.13-100 µM. In a few lines: as §2

The nature of series [5]: Cytotoxicity against African green monkey Vero cells infected with ZIKV MR766 pretreated with virus for 1 hr followed by infection of cells with compound treated-virus for 30 hrs by MTS assay. Type of series: toxicity, cell-based. As to conditions: chlorocebus sabaeus. The method in brief:
as §1
A general note: Tetrazolium assays rely on reduction of a dye to a coloured formazan, in cell work by metabolically active cells.

Series [6] has as its system Usutu virus. As to the kind of experiment: Antiviral activity against USUV 3345 isolate Arb276 infected in African green monkey Vero cells assessed as reduction in viral replication pretreated with virus for 1 hr followed by infection of cells with compound treated-virus for 20 hrs by focus reduction assay. In kind it is functional, organism-based. As to conditions: Usutu virus, 3345, Vero; for EC90: time 21 hrs.

Series [7] has as its system Usutu virus. The series is described as follows: Antiviral activity against USUV 3345 isolate Arb276 infected in African green monkey Vero cells assessed as viral growth inhibition at 11 to 100 uM pretreated with virus for 1 hr followed by infection of cells with compound treated-virus for 20 hrs by focus reduction assay relative to control. In kind it is functional. As to conditions: dose 11-100 µM, time 21 hrs. In a few lines:
(§3)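 Virus (MOI 0.02) preincubated with compound 1 h at 37 °C, then mixture put on Vero cells (1.2 × 10^4/well, seeded the day before) in DMEM with 2% FBS for 30 h (ZIKV) or 20 h (USUV) at 37 °C. Fixed in cold acetone-methanol, foci immunostained with anti-flavivirus E 4G2 antibody and counted. % infection is relative to DMSO-treated wells. Screen used 100, 33 and 11 μM.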

The subject of series [8] is Zika virus. The series is described as follows: Antiviral activity against ZIKV MR766 infected in African green monkey Vero cells assessed as viral growth inhibition at 0.13 to 100 uM treated immediately after viral infection for 2 hrs by time of addition assay. As to conditions: dose 0.13-100 µM, in the assay text read “during viral infection” for “immediately after viral infection”. In kind it is functional, organism-based. The method in brief:
as §2

Series [9] concerns Zika virus. The series is described as follows: Antiviral activity against ZIKV MR766 infected in human Huh-7 cells assessed as reduction in viral replication pretreated with virus for 1 hr followed by infection of cells with compound treated-virus for 30 hrs by focus reduction assay. Type of series: functional, organism-based. As to conditions: for EC50: MR766, Huh-7; for EC90: MR766, Huh-7, time 31 hrs. In a few lines:
(§4)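 Dose-response: serial dilutions (100 to 0.13 μM) preincubated 1 h at 37 °C with virus (MOI 0.02), then added to cells for 20 h (USUV) or 30 h (ZIKV) in 2% FBS DMEM. Cells per well: Vero 1.2 × 10^4, A549 1.3 × 10^4, Huh7 1.6 × 10^4. Foci immunostained and counted. EC50/EC90 fitted by variable-slope sigmoidal curve, mean of three independent experiments.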

Series [10] deals with Zika virus. The series is described as follows: Antiviral activity against ZIKV MR766 infected in African green monkey Vero cells assessed as viral growth inhibition at 0.13 to 100 uM pretreated with cells 2 hrs prior to viral infection by time of addition assay. Type of series: functional, organism-based. The note with it: dose 0.13-100 µM. The method in brief:
as §2

Series [11] can be described thus: Selectivity ratio of EC50 for antiviral activity against ZIKV MR766 infected in African green monkey Vero cells pretreated with cells 24 hrs prior to viral infection to EC50 for antiviral activity against ZIKV MR766 infected in African green monkey Vero cells treated immediately after viral infection for 30 hrs. In kind it is functional, Zika virus. In a few lines:
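Time of addition: serial dilutions (100 to 0.13 μM) put on cells either 24 h before infection or after infection for 30 h (ZIKV). Infected cells fixed in acetone-methanol and immunostained. EC50 computed for each treatment condition by sigmoidal fit; the ratio compares the two EC50s.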

The nature of series [12]: Aqueous solubility in deionized water containing 1.38% DMSO. In kind it is physicochemical.
Series [13] concerns Usutu virus. The series is described as follows: Antiviral activity against USUV 3345 isolate Arb276 infected in African green monkey Vero cells assessed as viral growth inhibition at 0.13 to 100 uM treated immediately after viral infection for 2 hrs by time of addition assay. Type of series: functional, organism-based. As to conditions: dose 0.13-100 µM, in the assay text read “during viral infection” for “immediately after viral infection”. In a few lines:
as §2

The test system of series [14] is Usutu virus. The series is described as follows: Antiviral activity against USUV 3345 isolate Arb276 infected in human A549 cells assessed as reduction in viral replication pretreated with virus for 1 hr followed by infection of cells with compound treated-virus for 20 hrs by focus reduction assay. Type of series: functional, organism-based. The note with it: Usutu virus, 3345, A549; for EC90: time 21 hrs. In a few lines: as §4

Series [15] relates to Zika virus. The series is described as follows: Antiviral activity against ZIKV MR766 infected in African green monkey Vero cells assessed as viral growth inhibition at 0.13 to 100 uM treated immediately after viral infection for 30 hrs by time of addition assay. Type of series: functional, organism-based. As to conditions: dose 0.13-100 µM. The method in brief:
as §2

The subject of series [16] is Zika virus. As to the kind of experiment: Antiviral activity against ZIKV MR766 infected in African green monkey Vero cells assessed as reduction in plaque formation pretreated with virus for 1 hr followed by infection of cells with compound treated-virus for 2 hrs and further treatment of compound for 72 hrs by crystal violet staining based assay. In kind it is functional, organism-based. The note with it: time 75.0 hrs. In a few lines:
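Plaque reduction assay. Vero cells were seeded 6 × 10^4/well. ZIKV (MOI 0.005) was preincubated with serial compound dilutions for 1 h at 37 °C, then adsorbed on cells for 2 h. After two washes, cells were overlaid with 1.2% methylcellulose in DMEM for 72 h, then fixed and stained with 0.1% crystal violet for 30 min. Plaques counted; EC50/EC90 from variable-slope sigmoidal fits.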

For series [17], the system named is Zika virus. The series is described as follows: Antiviral activity against ZIKV MR766 infected in African green monkey Vero cells assessed as viral growth inhibition at 11 to 100 uM pretreated with virus for 1 hr followed by infection of cells with compound treated-virus for 30 hrs by focus reduction assay relative to control. Type of series: functional. As to conditions: dose 11-100 µM, time 31 hrs. The method in brief: as §3

The source made the active and inactive calls. The calls are words filed in the database; no cut-off is given here.

As for `O=C1C[C@H](c2ccc([C@H]3N(c4ccc([N+](=O)[O-])cc4)C(=O)[C@@H]4CCCN43)cc2)O[C@@H]1CO`, the CC50 at 31 h in [1] and in series [5] was more than 500 µM each time. In addition, the outcome in the series with Usutu virus [2], in the series with Zika virus [3], in the series with Zika virus [15] and in the series with Zika virus [16] was Active. Further, the result in the series on Usutu virus [4], in the series on Zika virus [8], in the series on Zika virus [10] and in the series on Usutu virus [13] was inactive. The EC50 – broadly, the concentration giving half of the maximal effect – in the series on Usutu virus [6] is 2.76 µM; in the series on Zika virus [9] it was 2.36 µM; in the series on Usutu virus [14], 6.82 µM. The EC90 – broadly, the point of the concentration-response curve where the effect stands at 90% – with Usutu virus [6] worked out at 4.34 µM; in the series on Zika virus [9], 4.19 µM; in the series with Usutu virus [14] it was 15.2 µM. Besides, the “inhibition (INH)” value with Usutu virus [7] and in the series on Zika virus [17] was 100% throughout. Also, in [11], the “Ratio EC50” value was determined as 5. Besides, the solubility (commonly the concentration that dissolves in the medium under given conditions) in series [12] is more than 897 µg/mL.

`O=C1[C@@H]2CCCN2[C@@H](c2ccc([C@H]3C[C@@H](O)[C@@H](CO)O3)cc2)N1c1ccc([N+](=O)[O-])cc1`: the CC50 at 31 h in series [1] and in series [5] was more than 500 µM in each case. Further, the result in the series with Usutu virus [2], with Zika virus [3], in the series on Zika virus [15] and in the series on Zika virus [16] was Active. Besides, the outcome with Usutu virus [4], in the series on Zika virus [8], in the series with Zika virus [10] and in the series on Usutu virus [13] was inactive. Moreover, the results for the concentration giving a half-maximal response (EC50) in the series with Usutu virus [6], in the series on Zika virus [9] and in the series on Usutu virus [14] were 2.53 µM, 2.26 µM and 6.42 µM, respectively. Moreover, the EC90 is 3.89 µM in the series on Usutu virus [6], 4.26 µM in the series with Zika virus [9] and 12 µM in the series with Usutu virus [14]. In addition, the “inhibition (INH)” value in the series with Usutu virus [7] and in the series with Zika virus [17] was 100% throughout. Moreover, in series [11], the “Ratio EC50” value turned out to be 5. The solubility in series [12] was more than 947 µg/mL.

For the origin of these results see ChEMBL document CHEMBL5325402, “Exploration of novel hexahydropyrrolo[1,2-e]imidazol-1-one derivatives as antiviral agents against ZIKV and USUV” (Eur J Med Chem, 2023).
